# The list is not random: actives were taken first. Their share in the collection is about 4.9%.
# STAT3 inh: IL-6 driven STAT3 reporter inhibitors, primary screen, U3A cells, luciferase, luminescence, MLSCN library; inhibition, % at 5.5 µM; 0.89% of 190,000 active; IL-6 STAT3-luciferase reporter; host cell line lacks STAT1;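 active = inhibition above the mean inhibition across all screened compounds plus 3 SD, cut at about 44% in these data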;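 note: 0% = DMSO only wells and 100% = 100 µM nifuroxazide control wells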
# FLuc inh counter: firefly luciferase enzyme inhibitors, primary screen, artefact control for luciferase-based inhibitor screens, biochemical, luminescence, ATPLite. Luciferin 4-monooxygenase (Photinus pyralis), P08659. 10 min. inhibition, % at 10 µM. 1.5% of 200,000 active;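 active = inhibition above about 50% when tested at 10 µM, limit read from the data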
# Target sequence (P08659 whole entry, looked up): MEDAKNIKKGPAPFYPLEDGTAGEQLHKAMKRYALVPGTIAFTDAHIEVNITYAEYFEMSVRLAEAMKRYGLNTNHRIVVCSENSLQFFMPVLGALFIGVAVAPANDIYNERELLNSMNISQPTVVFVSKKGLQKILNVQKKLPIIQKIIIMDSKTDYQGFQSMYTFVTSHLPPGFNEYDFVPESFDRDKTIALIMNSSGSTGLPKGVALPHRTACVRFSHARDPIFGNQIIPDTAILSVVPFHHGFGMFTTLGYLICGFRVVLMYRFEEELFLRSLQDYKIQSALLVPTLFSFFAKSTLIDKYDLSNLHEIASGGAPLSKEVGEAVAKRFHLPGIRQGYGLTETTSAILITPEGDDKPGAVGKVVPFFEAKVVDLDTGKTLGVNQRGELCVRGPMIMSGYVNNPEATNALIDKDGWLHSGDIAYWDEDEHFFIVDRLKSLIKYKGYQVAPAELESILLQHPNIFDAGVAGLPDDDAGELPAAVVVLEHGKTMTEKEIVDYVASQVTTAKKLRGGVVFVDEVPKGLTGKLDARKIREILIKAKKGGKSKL
# STAT1 act-1: STAT1 signaling activators, primary screen, cell-based, HTS, luciferase reporter; 2.6% of 200,000 active; AID 932, 2007; activation (% of control), % at 5.5 µM; NIH 3T3 STAT1-luciferase reporter, IFN-gamma, luminescence; 100% = IFN-gamma alone, no compound;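 active = activation above the screen-wide mean activation plus 3 SD, cut at about 130% in these data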;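 note: raw ratio to IFN-gamma control signal so 100% means no change and 0% no light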
# FLuc stim CS: FLuc activators, initial screening, artefact control for FLuc-dependent activation tests, biochemical, ATPlite luminescence | Luciferin 4-monooxygenase (Photinus pyralis), P08659 | ATPlite luciferase biochemical, 10 min; 0 = ATP-free wells, 1 = DMSO control | activation factor at 10 µM | 200,000 tested, under 10 active;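 active = luciferase activation factor, scaled between plate controls, of at least 2 with compound at 10 µM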
#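 test system = cell-free luciferase reagent | medium = PBS as buffer for the ATP substrate | dosing = test compounds dosed from 2 mM stocks in 100% DMSO | incubation = 10 min at ambient temperature | detection = luminescence measurement of luciferase light output | benchmarks = low control with PBS replacing ATP, high control enzyme plus ATP without compound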
# STAT3 act-1: IL-6 driven STAT3 reporter potentiators, primary screen, U3A cells, luciferase, luminescence, MLSCN library; IL-6 STAT3-luciferase reporter; 100% = signal with IL-6 EC80 alone; activation (% of control), % at 5.6 µM; 0.91% of 190,000 active; AID 871, 2007;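 active = activation above the screen-wide mean of compound activation plus 3 SD, cut at about 130% in these data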;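 note: 0% = background luminescence of wells with medium and substrate only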
#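 Test system: human U3A cells carrying STAT3-luciferase construct; control set: IL-6-only wells as 100% reference; timing: compound pre-incubation 1 h before IL-6, then 6 h stimulation at 37 °C; also added: IL-6 stimulus at 33 ng/mL final; evaluation: % activation versus median of IL-6-stimulated wells; detection: reporter luminescence signal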
# STAT1 inh: STAT1 signaling inhibitors, primary screen, cell-based, HTS, luciferase reporter. inhibition, % at 5.5 µM. 0.35% of 200,000 active. AID 920, 2007. NIH 3T3 STAT1-luciferase reporter, IFN-gamma, luminescence;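 active = inhibition above a set limit, the mean inhibition across all tested compounds plus 3 SD, cut at about 34% in these data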;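 note: 0% = IFN-gamma with DMSO and 100% = IFN-gamma with 300 µM nifuroxazide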
# STAT3 act-2: STAT3 reporter potentiators, retest of hits, confirmation, U3A cells, luciferase, luminescence | shares compounds with STAT3 act-1 | IL-6 potentiation; U3A cells lack STAT1; 100 means same as IL-6 alone | potentiation (% of control), % at 5.7 µM | 64% of 1,200 active;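 active = percent activation of the STAT3 luciferase reporter above a set limit taken from the earlier primary screen, cut at about 130% in these data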;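 note: 0% = background signal of medium plus substrate and 100% = median of IL-6 with DMSO wells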
# NFkB act STAT3ct: NF-kB reporter activators in human cells, counter-screen for STAT3 activator project | AID 1309, 2008 | NF-kappaB reporter activation | shares compounds with STAT3 act-1 | 11% of 1,200 active | activation (% of control), % at 5.7 µM; in the data active = activation above about 120%;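 note: reporter induced by TNF-alpha stimulation; 100% = median of stimulated DMSO wells and 0% = no signal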
# STAT1 act-2: STAT1 reporter activators, IFN-gamma induced, counter-screen for STAT3 activator project, cell-based, NIH 3T3, luciferase luminescence. AID 1318, 2008. shares compounds with STAT3 act-1. 13% of 1,200 active. NIH 3T3 STAT1-luciferase reporter. activation (% of control), % at 5.7 µM;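 active = activation above the solvent-only control well mean plus 3 SD, set per screening run, cut at about 120% in these data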;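 note: 100% = IFN-gamma with DMSO median signal so 100% means no change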
# Numbers without * were called inactive; nt = no result given.
SMILES,STAT3 inh,FLuc inh counter,STAT1 act-1,FLuc stim CS,STAT3 act-1,STAT1 inh,STAT3 act-2,NFkB act STAT3ct,STAT1 act-2
CCCCn1c2ccccc2c2nnc(SCC(=O)NC3=NN=C(c4ccccc4)CS3)nc21,-50,-5,98,1,136*,2,107,110,118
CC(=O)NCCC(=O)N1CCc2c([nH]c3ccccc23)C1c1cccc(C)c1 (stereo not given),-50,-4,104,1,147*,-6,144*,106,114
CCOc1ccccc1NC(=O)CSc1ccc([N+](=O)[O-])cc1,9,0,104,1,95,-5,nt,nt,nt
N#CCCN(C(=O)Nc1ccc(Cl)c(Cl)c1)c1ccccc1,1,-2,97,1,102,3,nt,nt,nt
O=[N+]([O-])c1ccccc1C1Nc2cccc3cccc(c23)N1,-33,3,90,1,138*,11,122,122*,99
COC(=O)C1C(=O)C2=C(CC1C)Nc1ccccc1NC2c1cccs1 (stereo not given),-6,-2,96,1,107,4,nt,nt,nt
Cn1nc(-c2ccc(Cl)cc2)c2cc(C(=O)N3CCN(C(=O)c4ccco4)CC3)sc21,-56,-4,89,1,150*,12,129,99,89
N#CCCN(Cc1ccccc1)C(=S)Nc1ccccc1,1,-9,98,1.1,101,3,nt,nt,nt
CC1=NN(c2ccc(Br)cc2)C(=O)/C1=C/c1cccs1,-94,-1,87,1,181*,15,155*,99,91
COC(=O)c1c(NC(=O)CN2CCN(c3ccccc3OC)CC2)c2c(C)cccc2n1C,10,-3,97,1,93,4,nt,nt,nt
CC(=O)Nc1ccc(S(=O)(=O)N/N=C/c2ccc(C)s2)cc1,-1,14,114,0.9,103,-16,nt,nt,nt
CCOC(=O)Cc1cc(-c2ccccc2)nc2ccc3ccccc3c12,-39,-2,105,1,136*,-6,124,114,105
O=C1CC(c2ccccc2)CC(O)=C1C=NCc1ccccc1 (stereo not given),8,-7,101,1.1,99,-1,nt,nt,nt
COc1cc(/C=N/NC(=O)CC2(C)OCCCO2)ccc1OCc1ccccc1,-16,-4,113,1,111,-14,nt,nt,nt
C/[N+]([O-])=C/c1c(OCc2ccc(Cl)cc2Cl)ccc2ccccc12,-31,-6,112,1.1,138*,-13,115,98,85
O=C(N/N=C/c1cccs1)c1cc(-c2ccncc2)nc2ccccc12,-40,0,108,1,138*,-9,102,125*,106
Fc1ccc(/C=C\c2nccc3c2[nH]c2ccccc23)cc1,-46,8,117,0.9,138*,-21,148*,111,99
O=C(Cc1c(F)cccc1Cl)Nc1ccccc1N1CCCCC1,-1,-4,89,1,109,12,nt,nt,nt
O=C(c1ccccc1)N1CCCC(c2nc3c(nnn3Cc3ccccc3)c(=O)[nH]2)C1 (stereo not given),-52,-7,103,1.1,148*,-3,97,106,106
Cc1ccc2[nH]c(-c3cccc(F)c3)cc(=O)c2c1,-54,20,121,0.8,142*,-23,110,143*,116
Oc1[nH]c2ccccc2c1/C=N/N1CCCCC1,-50,-3,107,1,145*,-8,103,100,103
C=CCn1c(COc2ccc(CC)cc2)nnc1SC/C(O)=C(\C#N)c1nc2ccccc2[nH]1,-72,-9,93,1.1,160*,8,150*,102,89
Cc1nc2ccc(NC(=O)Cc3cccc(F)c3)cc2s1,2,4,115,1,100,-16,nt,nt,nt
CN1CCN(CCCC(=O)c2ccc(C3CCCC3)cc2)CC1,1,0,98,1,104,3,nt,nt,nt
O=C(NC1CCCC1)C(c1ccccc1)N(Cc1cccnc1)C(=O)Cc1cccs1 (stereo not given),4,-4,96,1,103,2,nt,nt,nt
SMILES,STAT3 inh,FLuc inh counter,STAT1 act-1,FLuc stim CS,STAT3 act-1,STAT1 inh,STAT3 act-2,NFkB act STAT3ct,STAT1 act-2
Cc1cc(NC(=O)CSc2nc(-c3cccs3)cc(C(F)(F)F)n2)no1,4,-9,100,1.1,100,0,nt,nt,nt
COc1ccc(/C=C/C(=O)c2ccoc2)cc1,16,45,103,0.6,93,-9,nt,nt,nt
COc1ccc(CNC(=O)CN(c2ccccc2)S(=O)(=O)N(C)C)cc1,0,0,96,1,104,3,nt,nt,nt
O=C/C(=C\Nc1ccc(S(=O)(=O)CCO)cc1)c1nc2cc(Cl)ccc2o1,-6,-6,108,1.1,106,-11,nt,nt,nt
COc1ccc(Cl)cc1-c1nc(-c2ccc(Br)o2)no1,-86,-5,103,1.1,174*,-3,160*,114,117
O=C1CC(c2ccccc2Cl)=NN(c2ncnc3ccccc23)C1=O,-60,2,106,1,148*,-9,146*,109,111
C/C(=N\Nc1nc2c(s1)CCCC2)c1ccc(Cl)cc1,-67,-2,100,1,158*,0,104,122*,114
COc1cc([N+](=O)[O-])ccc1NC(=O)CN1CCN(C(=O)c2ccco2)CC1,5,-4,94,1,100,6,nt,nt,nt
O=C(O)c1cc(-c2c[nH]c3ccccc23)nc2ccc3ccccc3c12,-49,80*,89,0.2,142*,11,163*,112,100
CC(=O)Oc1oc(-c2ccccc2)nc1C=Nc1ccccc1,3,-6,105,1.1,101,-5,nt,nt,nt
CC1Oc2ccccc2OC1C(=O)Nc1ccccn1 (stereo not given),-64,-7,92,1.1,156*,7,144*,103,90
O=C(CN1CCCC(O)C1)N1c2ccccc2Sc2ccc(C(F)(F)F)cc21 (stereo not given),-10,-2,99,1,113,1,nt,nt,nt
